In paper PMC5574666 (International Journal of Nanomedicine, 2017):
Several values for one entry are separate records, joined by “and”; a condition that tells them apart may be missing. Identical values can stand only once.

Tests used:
MCF-7 cells [1] = assay: Cytotoxicity MTT assay; assay type: cell-based, Human; conditions: 0.1-10 μg·mL^−1, 48 hours
MCF-7/ADR cells = assay: Cellular uptake; assay type: cell-based, Human; conditions: MCF-7/ADR cells compared with MCF-7 cells
Procedure, shortened: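 MCF-7 and MCF-7/ADR cells were grown in DMEM with 10% FBS and 1% penicillin-streptomycin at 37°C and 5% CO2. They were seeded at 5×10^4 per well in 24-well plates and grown 24 h.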

[2] = Biodistribution of DOX in tumor-bearing mice; assay type: in vivo; conditions: BALB/c nude mice bearing MCF-7/ADR tumors, 5 mg·kg^−1 DOX i.v., 1, 6, 12, 24 hours
MCF-7 cells [3] = assay: Cellular uptake; assay type: cell-based, Human; conditions: 6 and 24 h
Maximum tolerated dose = assay type: in vivo; conditions: BALB/c mice; for Animal death: 2 weeks
Procedure, shortened: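 Female BALB/c mice were randomized into three formulation groups. […] Body weight and survival were monitored daily for 2 weeks. MTD was taken as the highest dose causing neither death from systemic toxicity nor >15% body weight loss over the study.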

[4] = In vivo pharmacokinetic study; conditions: male Sprague-Dawley rats, 5 mg·kg^−1 DOX i.v., n=6
In vivo toxicity study = assay: In vivo toxicity study; design: species or system BALB/c nude mice
Procedure, shortened: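 Male BALB/c nude mice bearing MCF-7/ADR xenografts were randomized into five groups when tumors reached ~100 mm3. Groups received i.v. saline, carrier or test formulations. Body weight was tracked during the efficacy study. At its end, heart, liver, spleen, lung and kidney were excised, stained with H&E and examined microscopically at 200×.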

COc1cccc2c1C(=O)c1c(O)c3c(c(O)c1C2=O)C[C@@](O)(C(=O)CO)C[C@@H]3O[C@H]1C[C@H](N)[C@H](O)[C@H](C)O1 [DOX, doxorubicin]
cell viability (MCF-7 cells [1]): effectively reduced the viability of MCF-7 cells in a dose-dependent manner
internalization into cells (MCF-7/ADR cells): substantially reduced
DOX content in tumor [2]: negligible after 6 hours
internalization into cells (MCF-7 cells [3]): internalized into MCF-7 cells in a time-dependent manner
Weight loss (Maximum tolerated dose; single i.v. dose 5 mg/kg DOX): 2.0%
Animal death (Maximum tolerated dose; single i.v. dose 5 mg/kg DOX): 0/3
Weight loss (Maximum tolerated dose; single i.v. dose 10 mg/kg DOX): 7.4%
Animal death (Maximum tolerated dose; single i.v. dose 10 mg/kg DOX): 0/3
Animal death (Maximum tolerated dose; single i.v. dose 15 mg/kg DOX, 15 mg/kg): 2 out of 3 and 2/3
AUC0–∞ [4]: 36.318 ± 6.517 µg/mL/h
CL [4]: 2.37 ± 0.467 mL/min/kg
Cmax [4]: 10275 ± 1219 ng/mL
MRT0–∞ [4]: 3.429 ± 0.658 h
Vd [4]: 0.300 ± 0.073 L/kg
bodyweight reduction (In vivo toxicity study; BALB/c nude mice bearing MCF-7/ADR tumors, 5 mg DOX/kg): 30%
H&E histology of main organs (heart, liver, spleen, lung, kidney) (In vivo toxicity study; end of the antitumor inhibition test): caused cardiotoxicity
